Laboratory results: ChEMBL document CHEMBL4382274, “NQO1-Selective Activated Prodrug of Triptolide: Synthesis and Antihepatocellular Carcinoma Activity Evaluation” (ACS Med Chem Lett, 2018)
The source made the active and inactive calls. The calls are words filed in the database; no cut-off is given here.

Legend:
HepG2 [1] = assay: Cytotoxicity against human HepG2 cells up to 20 uM after 48 hrs by XTT assay; type: functional, cell-based
HepG2 [2] = assay: Antitumor activity against human HepG2 cells xenografted in Balb/c nude mouse assessed as reduction in tumor growth at 0.2 mg/kg, ip administered once daily for 15 days; type: functional, organism-based
Method in brief: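 HepG2 cells were inoculated into nude mice, and daily ip dosing began one week later and ran for two weeks. Tumour volume was followed over the treatment, and tumours were weighed and imaged at the end. n = 8 mice/group; Student's t test was used against the control.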

[3] = Toxicity in Balb/c nude mouse xenografted with human HepG2 cells assessed as change in body weight at 0.2 mg/kg, ip administered once daily for 15 days measured during compound dosing; type: organism-based; conditions: in vivo, 360 h
Method in brief: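 Xenografted nude mice (8/group) received ip doses once daily for two weeks, starting one week after HepG2 inoculation. Body weight was recorded throughout the treatment period.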

[4] = biological target: T1, General transcription and DNA repair factor IIH helicase/translocase subunit XPB (Homo sapiens, UniProt P19447); assay: Inhibition of […] ATPase activity in human HeLa cell nuclear extracts; type: cell-based
T1 sequence (P19447 whole entry): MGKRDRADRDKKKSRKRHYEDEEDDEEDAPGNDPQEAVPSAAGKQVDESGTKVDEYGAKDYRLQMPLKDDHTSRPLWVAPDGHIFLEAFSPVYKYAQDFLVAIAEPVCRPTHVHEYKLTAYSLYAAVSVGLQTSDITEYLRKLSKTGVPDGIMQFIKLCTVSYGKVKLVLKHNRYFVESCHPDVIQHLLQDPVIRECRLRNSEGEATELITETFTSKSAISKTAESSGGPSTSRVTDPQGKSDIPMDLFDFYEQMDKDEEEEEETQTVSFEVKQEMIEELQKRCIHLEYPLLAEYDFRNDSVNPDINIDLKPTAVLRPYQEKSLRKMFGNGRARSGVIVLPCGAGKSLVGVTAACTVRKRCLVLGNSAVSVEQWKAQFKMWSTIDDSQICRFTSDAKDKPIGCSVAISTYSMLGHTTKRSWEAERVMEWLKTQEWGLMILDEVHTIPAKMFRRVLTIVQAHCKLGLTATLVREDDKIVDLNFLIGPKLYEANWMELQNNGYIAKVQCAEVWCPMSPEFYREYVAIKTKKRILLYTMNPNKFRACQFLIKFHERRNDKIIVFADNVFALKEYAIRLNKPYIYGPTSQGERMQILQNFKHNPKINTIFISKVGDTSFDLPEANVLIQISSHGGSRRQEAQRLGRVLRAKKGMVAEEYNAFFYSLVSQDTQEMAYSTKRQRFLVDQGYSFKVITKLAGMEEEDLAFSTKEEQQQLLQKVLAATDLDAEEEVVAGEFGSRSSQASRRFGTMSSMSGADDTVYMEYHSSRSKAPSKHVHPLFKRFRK

[5] = Hepatotoxicity in Balb/c nude mouse xenografted with human HepG2 cells assessed as pathological abnormalities at 0.2 mg/kg, ip administered once daily for 15 days by hematoxylin and eosin staining based microscopic analysis; type: toxicity, organism-based; conditions: in vivo, 360 h
[6] = Toxicity in Balb/c nude mouse at 0.2 mg/kg, ip; type: organism-based; conditions: in vivo
[7] = Renal toxicity in Balb/c nude mouse xenografted with human HepG2 cells assessed as increase in serum BUN levels at 0.2 mg/kg, ip administered once daily for 15 days; type: organism-based; conditions: in vivo, 360 h
Method in brief: (§1)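 HepG2-xenografted nude mice were dosed every day for 15 days. Serum ALT, AST, creatinine and blood urea nitrogen were measured and compared with the control.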

[8] = Hepatotoxicity in Balb/c nude mouse xenografted with human HepG2 cells assessed as effect on serum AST levels at 0.2 mg/kg, ip administered once daily for 15 days; type: toxicity, organism-based; conditions: in vivo, 360 h; method in brief: as §1
Hepatocyte = assay: Cytotoxicity against primary hepatocytes (unknown origin) after 48 hrs by XTT assay; type: cell-based
[9] = Renal toxicity in Balb/c nude mouse xenografted with human HepG2 cells assessed as glomerular capillary loop lesions at 0.2 mg/kg, ip administered once daily for 15 days by hematoxylin and eosin staining based microscopic analysis; type: organism-based; conditions: in vivo, 360 h
Method in brief: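 After 15 days of daily dosing, kidneys from xenografted nude mice were sectioned, H&E stained and examined at ×200 for glomerular capillary loop lesions, alongside control sections.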

HepG2 [10] = assay: Cytotoxicity against human HepG2 cells after 48 hrs by XTT assay; type: functional, cell-based; conditions: HepG2, 48 h
[11] = Hepatotoxicity in Balb/c nude mouse xenografted with human HepG2 cells assessed as effect on serum ALT levels at 0.2 mg/kg, ip administered once daily for 15 days; type: toxicity, organism-based; conditions: in vivo, 360 h; method in brief: as §1
[12] = Renal toxicity in Balb/c nude mouse xenografted with human HepG2 cells assessed as increase in serum creatinine levels at 0.2 mg/kg, ip administered once daily for 15 days; type: organism-based; conditions: in vivo, 360 h; method in brief: as §1
[13] = Toxicity in Balb/c nude mouse at 1 mg/kg, ip; type: organism-based; conditions: in vivo
Method in brief: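 In a preliminary experiment, nude mice were given a single ip dose of 1.0 mg/kg and observed for toxic symptoms.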

[14] = Tmax in KM mouse at 1 mg/kg, ip administered as single dose; type: ADME, organism-based; conditions: in vivo
Method in brief: (§2)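 Mice received a single ip dose at 1.0 mg/kg. Levels were measured in plasma, liver and kidney with a validated analytical method, and plasma was sampled over time to 2 h and beyond. Derived values were absorption, distribution and terminal half-lives, tmax, Cmax and AUC tissue/plasma ratios.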

carboxyl ester hydrolase = assay: Half life in human plasma assessed as carboxyl ester hydrolase-mediated compound degradation at 10 uM by UV-HPLC analysis; type: ADME, cell-free
Method in brief: (§3)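 Compound was incubated for 1 h in vitro in human plasma or human liver microsomes, and half-life was determined from its disappearance.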

[15] = Time at which plasma concentration stays above in vitro IC50 for antiproliferative activity against human HepG2 cells in KM mouse at 1 mg/kg, ip administered as single dose; type: organism-based; conditions: in vivo; method in brief: as §2
[16] = biological target: T2, NAD(P)H dehydrogenase [quinone] 1 (Homo sapiens, UniProt P15559); assay: Prodrug activation in human HepG2 cell lysates assessed as NQO1-mediated triptolide formation at 10 uM after 60 mins in presence of NADPH and NQO1 inhibitor dicoumarol by HPLC analysis; type: subcellular, Lysate; conditions: hepg2, 1 h
Keratinocyte = assay: Cytotoxicity against human keratinocytes after 48 hrs by XTT assay; type: cell-based
[17] = Hepatotoxicity in Balb/c nude mouse xenografted with human HepG2 cells assessed as effect on serum ALT levels at 0.3 to 1 mg/kg, ip administered once daily for 15 days; type: toxicity, organism-based; conditions: in vivo, 360 h
Method in brief: (§4)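 Nude mice were dosed ip every day for 15 days at 0.2 mg/kg (reference), 0.3 mg/kg or 1.0 mg/kg. Serum ALT, AST, creatinine and BUN were measured. Kidney sections were H&E stained and examined at X200. Comparisons were made against control.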

[18] = biological target: NQO1 (NAD(P)H dehydrogenase [quinone] 1) (Homo sapiens, UniProt P15559); assay: Half life in human HepG2 cell lysates assessed as NQO1-mediated compound degradation at 10 uM in presence of NADPH by HPLC analysis; type: ADME, subcellular, Lysate
HepG2 [19] = assay: Antitumor activity against human HepG2 cells xenografted in Balb/c nude mouse assessed as reduction in tumor growth at 0.3 to 1 mg/kg, ip administered once daily for 15 days; type: functional, organism-based
Method in brief: (§5)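 HepG2 xenograft in nude mice. Dosing began one week after cell inoculation, ip once daily for two weeks. Tumor volume was followed during treatment, tumor weight taken at the end, and body weight monitored throughout. n = 8 mice/group; Student's t test against control.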

[20] = Plasma concentration in KM mouse at 1 mg/kg, ip administered as single dose at 2 hrs post dose; type: ADME, organism-based; method in brief: as §2
[21] = Ratio of AUC in KM mouse kidney to plasma at 1 mg/kg, ip administered as single dose; type: ADME, organism-based; conditions: other tissue; method in brief: as §2
A549 = assay: Cytotoxicity against human A549 cells after 48 hrs by XTT assay; type: functional, cell-based; conditions: A549, 48 h
[22] = Cytotoxicity against human skin fibroblasts after 48 hrs by XTT assay
HeLa = assay: Cytotoxicity against human HeLa cells after 48 hrs by XTT assay; type: functional, cell-based
[23] = biological target: T2, NAD(P)H dehydrogenase [quinone] 1; assay: Prodrug activation in human HepG2 cell lysates assessed as NQO1-mediated CX-21 formation at 10 uM up to 60 mins in presence of NADPH by HPLC analysis; type: subcellular, Lysate; conditions: hepg2, 1 h
[24] = Hepatotoxicity in Balb/c nude mouse xenografted with human HepG2 cells assessed as effect on serum AST levels at 0.3 to 1 mg/kg, ip administered once daily for 15 days; type: toxicity, organism-based; conditions: in vivo, 360 h; method in brief: as §4
[25] = Terminal half life in KM mouse at 1 mg/kg, ip administered as single dose; type: ADME, organism-based; conditions: in vivo, read-out: beta t1/2; method in brief: as §2
HepG2 [26] = assay: Cytotoxicity against human HepG2 cells after 48 hrs in presence of NQO1 inhibitor dicoumarol by XTT assay; type: functional, cell-based
[27] = Distribution half life in KM mouse at 1 mg/kg, ip administered as single dose; type: ADME, organism-based; conditions: in vivo, read-out: alphat1/2; method in brief: as §2
CYP450 = CYP450 (Homo sapiens, UniProt P04798+P05177+P05181+P08684+P10632+P10635+P11509+P11712+P13584+P20813+P20815+P20853+P24462+P24903+P33260+P33261+P51589+P78329+P98187+Q02928+Q08477+Q16678+Q16696+Q5TCH4+Q6VVX0+Q7Z449+Q8TAV3+Q96SQ9+Q9HB55); assay: Half life in human liver microsomes assessed as CYP450-mediated compound degradation at 10 uM by UV-HPLC analysis; type: ADME; method in brief: as §3
[28] = Hepatotoxicity in Balb/c nude mouse xenografted with human HepG2 cells assessed as pathological abnormalities at 0.3 to 1 mg/kg, ip administered once daily for 15 days by hematoxylin and eosin staining based microscopic analysis; type: toxicity, organism-based; conditions: in vivo, 360 h
[29] = biological target: T2, NAD(P)H dehydrogenase [quinone] 1; assay: Prodrug activation in human HepG2 cell lysates assessed as NQO1-mediated triptolide formation at 10 uM up to 60 mins in presence of NADPH by HPLC analysis; type: subcellular, Lysate; conditions: hepg2, 1 h
[30] = Therapeutic index, ratio of IC50 for primary hepatocytes (unknown origin) to IC50 for human HepG2 cells; type: toxicity; conditions: primary hepatocytes (unknown origin) versus HepG2 cells, read-out: Ratio IC50
[31] = Ratio of AUC in KM mouse liver to plasma at 1 mg/kg, ip administered as single dose; type: ADME, organism-based; conditions: other tissue; method in brief: as §2
[32] = Plasma concentration in KM mouse at 1 mg/kg, ip administered as single dose after 2 hrs; type: ADME, organism-based; conditions: in vivo, BLD = below limit of detection; method in brief: as §2
[33] = Toxicity in Balb/c nude mouse xenografted with human HepG2 cells assessed as change in body weight at 0.3 to 1 mg/kg, ip administered once daily for 15 days measured during compound dosing; type: organism-based; conditions: in vivo, 360 h; method in brief: as §5
[34] = biological target: T2, NAD(P)H dehydrogenase [quinone] 1; assay: Prodrug activation in human HepG2 cell lysates assessed as NQO1-mediated CX-21 formation at 10 uM after 60 mins in presence of NADPH and NQO1 inhibitor dicoumarol by HPLC analysis; type: subcellular, Lysate; conditions: hepg2, 1 h
[35] = Cmax in KM mouse at 1 mg/kg, ip administered as single dose; type: ADME, organism-based; set-up: dose 1 mg/kg, route intraperitoneal; conditions: in vivo; method in brief: as §2

T2 sequence (P15559 whole entry): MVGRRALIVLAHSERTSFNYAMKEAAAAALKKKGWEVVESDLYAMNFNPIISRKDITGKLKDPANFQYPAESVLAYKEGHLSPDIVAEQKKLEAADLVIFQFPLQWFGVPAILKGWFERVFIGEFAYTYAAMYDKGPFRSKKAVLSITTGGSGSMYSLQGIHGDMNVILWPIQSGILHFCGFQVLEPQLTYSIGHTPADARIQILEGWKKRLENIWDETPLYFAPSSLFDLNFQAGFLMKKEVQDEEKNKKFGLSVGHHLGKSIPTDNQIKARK
NQO1 (NAD(P)H dehydrogenase [quinone] 1), sequence (P15559 whole entry): as above

O=c1oc2ccccc2c(O)c1Cc1c(O)c2ccccc2oc1=O
Activity (HepG2 [1]): inactive

CC(C)[C@]12O[C@H]1[C@@H]1O[C@]13[C@]1(O[C@H]1C[C@H]1C4=C(CC[C@@]13C)C(=O)OC4)[C@@H]2O [TRIPTOLIDE]
Activity (HepG2 [2]): Active | Activity [3]: Non-Toxic | inhibition (INH) [4]: Active | Activity [5]: Non-Toxic | Activity [6]: Non-Toxic | Activity [7]: Toxic | Activity [8]: Non-Toxic | IC50 (Hepatocyte): 37.7 nM | Activity [9]: Toxic | IC50 (HepG2 [10]): 43.3 nM | Activity [11]: Non-Toxic | Activity [12]: Toxic

CC1=C(C)C(=O)C(C(C)(C)CC(=O)O[C@@H]2[C@@]3(C(C)C)O[C@H]3[C@@H]3O[C@]34[C@]23O[C@H]3C[C@H]2C3=C(CC[C@@]24C)C(=O)OC3)=C(C)C1=O
Activity [13]: Non-Toxic | Tmax [14]: 3 min | half-life at 10 µM (carboxyl ester hydrolase): > 60 min | Time [15]: 40 min | Drug metabolism [16]: Metabolite_Notdetected | IC50 (Keratinocyte): > 1000 nM | Activity [17]: Non-Toxic | half-life at 10 µM [18]: 7.27 min | Activity (HepG2 [19]): Active | inhibition (INH) [4]: Not Active | concentration at 2 h [20]: 1.38 ng/mL | Ratio [21]: < 5% | IC50 (A549): 59.4 nM | IC50 [22]: > 1000 nM | IC50 (HeLa): 38.2 nM | Drug metabolism [23]: Metabolite_Detected | Activity [24]: Non-Toxic | half-life [25]: 154 min | Activity (HepG2 [26]): inactive | half-life [27]: 15.1 min | half-life at 10 µM (CYP450): > 60 min | Activity [28]: Non-Toxic | Drug metabolism [29]: Metabolite_Detected | selectivity ratio [30]: 9.89 | Ratio [31]: < 5% | IC50 (Hepatocyte): 540 nM | Cp [32]: Bld | Activity [33]: Non-Toxic | IC50 (HepG2 [10]): 54.3 nM | Drug metabolism [34]: Metabolite_Notdetected | Cmax [35]: 243 ng/mL
